Experimental data as given in ChEMBL document CHEMBL4765301, “Discovery of novel TNNI3K inhibitor suppresses pyroptosis and apoptosis in murine myocardial infarction injury” (Eur J Med Chem, 2020).
Calls of active or inactive are those of the source. The calls are words filed in the database; no cut-off is given here.

Experiments:
H9c2 = assay: Inhibition of OGD-induced apoptosis in rat H9c2 cells assessed as reduction in caspase1 activation at 0.5 to 1 uM by Western blot analysis; format: functional, cell-based; conditions: dose 0.5-1 µM
Procedure, shortened: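 H9c2 cells under OGD were treated with saline or 0.5 or 1.0 µM inhibitor. Cells were trypsinised, washed in cold PBS, lysed in RIPA with sonication and centrifuged 30 min. Total protein was quantified and separated by SDS-PAGE, then transferred to PVDF. Blots were probed with primary and secondary antibodies and detected by ECL.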

Mus musculus = assay: In vivo inhibition of TNNI3K in C57BL/6 mouse at 25 mg/kg, ip administered for 28 days and measured on day 28 by immunohistochemical staining based fluorescence microscopy; format: functional, organism-based; conditions: time 28.0 day
Procedure, shortened: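 Male C57BL/6 mice (5-6 weeks) with LAD-ligation MI; sham, saline or 25 mg/kg ip every two days, n=4, 28 days. Heart sections given EDTA (pH 8.0) or citrate (pH 6.0) microwave antigen retrieval, then primary antibody 30-40 min at 37°C. Detection by HRP polymer secondary with DAB (IHC) or fluorescent secondary (IF). Positive cells were quantified.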

CN(C)CCCN1CCc2c(sc3ncnc(Nc4ccc(N(C)C)c(NC(=O)c5ccco5)c4)c23)C1
inhibition (H9c2): Active | inhibition (Mus musculus): Active
